Assay outcomes as filed in PubChem BioAssay.
TbMetRS inhib – Trypanosoma brucei MetRS inhibition | inhibition, % at 11.9 µM | AID 624268 | purified T. brucei MetRS, ATP depletion, Kinase-Glo luminescence | actives 0.4% (n = 360,000);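 active = inhibition above a per-plate cutoff of the control wells' mean inhibition plus 3 SD, cut at about 5.5% in these data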
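Measured by: Kinase-Glo luciferase luminescence reporting remaining unconsumed ATP. Material: purified T. brucei MetRS enzyme. Doses: 11.9 µM compound single dose, 0.9% DMSO. Medium: HEPES buffer containing pyrophosphatase, BSA, spermine, DTT. Times: 15 min preincubation, 2 h reaction, all 25 °C. Reagent: methionine, ATP and bulk E. coli tRNA.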
UPR CHOP act – activators of apoptotic arm of unfolded protein response (CHOP). AID 449763. activation, % at 10 µM. actives 0.34% (n = 330,000). CHO-CHOP luciferase reporter, UPR activation, luminescence; percent of tunicamycin response over DMSO baseline;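 active = at 10 µM dose, activation of 40% or more, normalized to positive control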
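System: CHO CHOP reporter cells. Amount: 500 cells per well. Buffer or medium: F12 medium, 10% FBS. Compound dosing: one dose, 10 µM in 0.5% DMSO. Incubation: 6 h compound exposure at 37 °C after overnight seeding. Technique: Steady-Glo luciferase luminescence. Benchmarks: tunicamycin and DMSO controls.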
V-ATPase pH – regulators of yeast V-ATPase proton transport; S. cerevisiae, pHLuorin cytosolic pH fluorescence; response, % at 10 µM; actives 0.37% (n = 350,000); in the data active = response mostly above about 7.3%, no sharp cut-off; inactive = mostly below about 5.4%; also: actives read high
CHOP inhibitor – inhibitors of CHOP induction in ER stress response | CHO-K1 CHOP-promoter luciferase, tunicamycin-induced, 15-18 h | inhibition, % at 10 µM | actives 3.8% (n = 220,000) | AID 2732;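 active = compounds that reduced the stress-induced luciferase reporter signal by more than about 70% of percent inhibition, limit read from the data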
XBP1 UPR activ – activators of adaptive arm of unfolded protein response (XBP1); CHO-XBP1 luciferase reporter, IRE1-XBP1 UPR activation, luminescence; percent of tunicamycin response, DMSO as zero; activation, % at 20 µM; actives 0.33% (n = 330,000); AID 463104;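 active = versus positive control, 20 µM dose yields 30% or more activation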
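Material: CHO cell line with stable XBP1 luciferase reporter; schedule: 16-18 h cell attachment at 37 °C, then 6 h compound exposure; signal: glow luminescence from Steady-Glo reagent; medium: serum-containing F12 medium, 10% FBS; benchmarks: tunicamycin 10 µg/mL and vehicle-only wells; read-out: percent activation relative to tunicamycin reference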
Numbers stand for hits; i = inactive; nt = not tested or not shown. Only a selection was taken, and hits are over-represented in it overall.

SMILES	TbMetRS inhib	UPR CHOP act	V-ATPase pH	CHOP inhibitor	XBP1 UPR activ
Cc1ccc(C)c(N2CCN(C(=S)NC3CCCCC3)CC2)c1	i	i	i	79.2	i
COc1ccc(/C=N/NC(=O)CN2CCSCC2)cc1C	i	i	i	i	i
O=C(c1cc2ccccc2oc1=O)N(Cc1ccccc1)Cc1ccc2c(c1)OCO2	i	i	i	i	i
Cc1c2cnn(CC(=O)NCCN3CCOCC3)c(=O)c2c(C)n1Cc1ccccc1F	i	nt	i	nt	nt
Cc1ccc(-c2nnn(CC(=O)N(c3ccccc3)C(C(=O)NC3CCCC3)c3ccco3)n2)o1 (stereo not drawn)	i	i	i	93.5	i
NC(Cc1ccc(C(F)(F)F)cc1)c1csc(NC(=O)Nc2ccccc2Cl)n1 (stereo not drawn)	i	nt	nt	nt	nt
COC(=O)c1c(NC(=O)c2ccco2)sc2c1CCC2	i	i	i	76	i
Cc1ccc(Cl)cc1N1CCN(C(=O)Cc2csc(Nc3nc(=S)[nH]c4ccccc34)n2)CC1	i	i	i	83.5	i
Cc1ccc2sc(NC(=O)CN3C(=O)c4ccccc4C3=O)nc2c1C	i	i	i	i	i
CC1(C(=O)NCc2ccco2)Cc2c(-c3cccc(C(N)=O)c3)ccnc2O1 (stereo not drawn)	i	nt	nt	nt	nt
Cc1cc(N)ncc1[N+](=O)[O-]	i	nt	i	nt	nt
CCCn1c(SCC(=O)N2N=C3/C(=C/c4ccc(OC)cc4)CCCC3C2c2ccc(OC)cc2)n[nH]c1=O (stereo not drawn)	i	i	i	71	i
CCOc1[nH]n(-c2ccccc2)c(=O)c1C=Nc1ccc(C)cc1	i	i	i	77.3	i
CC1(C(=O)NS(=O)(=O)c2ccccc2)CCN1C(=O)CC1CCCCC1 (stereo not drawn)	i	nt	nt	nt	nt
O=C(Nc1ccccc1Cl)C1CCCN(S(=O)(=O)c2cccc3cccnc23)C1 (stereo not drawn)	i	i	i	nt	i
C[C@@H]1CN([C@@H](C)CO)C(=O)CCCn2nncc2CO[C@H]1CN(C)C(=O)c1ccc2ccn(C)c2c1	i	nt	i	nt	nt
COc1ccc(-c2cc(=O)c3cc(OC)ccc3o2)cc1	i	i	i	78	i
C#CC(=O)N(c1ccc(OC)cc1OC)C(C(=O)NC1CCCC1)c1cccs1 (stereo not drawn)	i	i	i	107	i
CC(=O)N(C(C)=O)n1c(/C=C/c2cccc([N+](=O)[O-])c2)nc2ccccc2c1=O	i	i	i	92.8	i
O=c1[nH]c(/C=C/c2ccccc2[N+](=O)[O-])nc2ccccc12	i	i	i	82	i
Cn1c(=O)c([N+](=O)[O-])c(NCCc2ccccc2)c2ccccc21	i	i	i	i	i
COC(=O)c1c(C(=O)OC)c2cccc3cc(-c4ccccc4)c4ccc1c4n32	i	i	i	83	i
Cn1c(=O)c2[nH]c(C(O)c3ccc(Cl)cc3)nc2n(C)c1=O (stereo not drawn)	i	nt	i	nt	nt
CC(C)NC(=O)C1C(c2ccc(C(F)(F)F)cc2)=Nc2ccccc2N1C(=O)c1cc2ccccc2[nH]1 (stereo not drawn)	i	nt	nt	nt	nt
CCOC(=O)CSc1nc(C)cc(C)c1C#N	i	i	i	i	i
SMILES	TbMetRS inhib	UPR CHOP act	V-ATPase pH	CHOP inhibitor	XBP1 UPR activ
CSc1ccc(S(=O)(=O)NCc2ccc(Cl)cc2Cl)cc1	7.5	i	i	89	i
CC1=[N+](C)c2c(ccc3cccnc23)C1(C)C	i	nt	i	75	nt
CCC(CC)NC(=O)c1cc2c(C)nn(Cc3ccccc3Cl)c2s1	i	i	i	i	i
Cc1ccc(-c2cc(C(=O)Nc3cc(C)on3)c3ccccc3n2)cc1	i	i	i	i	i
COc1ccc(OC)c(C2NC(=O)c3sc(=S)n(-c4ccccc4)c3N2)c1 (stereo not drawn)	i	i	i	90.3	i
C[C@@H]1CC=C[C@H]2[C@H]1C(=O)N(Cc1ccccc1)[C@H]2c1ccc(F)c(/C=C/c2ccccc2)c1	i	i	i	i	i
Cc1ccc(C(=O)NNC(=O)c2n[nH]c(=O)c3ccccc23)cc1C	i	i	i	nt	i
O=C(CSc1nnc(-c2ccncc2)n1Cc1ccco1)Nc1nc(-c2ccccc2)cs1	i	i	i	77	i
Cc1c(Cl)c([N+](=O)[O-])nn1CCCC(=O)N(Cc1ccccc1)Cc1ccccc1	i	i	i	73	i
NS(=O)(=O)c1ccc(N2N=C(c3ccccc3)CC2c2ccccc2)cc1 (stereo not drawn)	i	i	i	80.8	i
CCCCn1c(CN(Cc2ccccc2)Cc2ccccc2)nc2c1c(=O)n(C)c(=O)n2C	i	i	i	nt	i
C=CCSc1nnc(NC(=O)C2CC(=O)N(Cc3ccc(C)cc3)C2)s1 (stereo not drawn)	i	i	i	nt	i
COc1cccc(/C=N/Nc2ncnc3scc(-c4ccccc4)c23)c1O	i	i	i	75	i
C=CCOc1ccc(/C=C2/C(=N)N3N=C(CC(=O)N4CCCC4)SC3=NC2=O)cc1OC	i	i	i	nt	i
C/C(=N\OCc1ccc(C#N)cc1)c1ccccc1	i	i	i	i	i
Cc1ccc2nc(-c3ccc(NC(=O)Cc4cccs4)cc3)[nH]c2c1	i	i	i	79	i
O=[N+]([O-])c1cccc(COc2ccccc2CN2CCCC2)c1	i	nt	i	nt	nt
COc1ccc(/C=C/C(=O)OCC(=O)c2cc(C)ccc2C)cc1	i	nt	i	nt	nt
CCn1c(=O)c([N+](=O)[O-])c(NCCc2ccccc2)c2ccccc21	i	i	8.5	i	i
COc1ccc(Nc2cccccc2=O)cc1	i	i	i	i	i
Cc1ccc2c(c1)NC(=O)CC(c1ccccc1)=N2	i	i	i	i	i
Cc1ccc(NC(=S)Nc2ccc(Cl)c(Cl)c2)c(OC(F)F)c1	i	i	i	81.5	i
CC(C)(C)c1nc2ccccc2c2nnc(SCC(=O)Nc3nccs3)n12	i	i	i	78	i
COCCOc1ccc(C(F)(F)F)cc1Nc1nc2ccccc2o1	i	i	i	88	i
O=C(CSc1ncnc2c1oc1ccccc12)Nc1cccc(C(F)(F)F)c1	i	i	i	79	i
SMILES	TbMetRS inhib	UPR CHOP act	V-ATPase pH	CHOP inhibitor	XBP1 UPR activ
CCOC(=O)c1cnc2ccc(OCC)cc2c1N1CCN(c2ccccc2OC)CC1	i	i	i	88	i
COc1cc(/C=C2\SC(=O)N(c3cccc(Cl)c3)C2=O)cc([N+](=O)[O-])c1O	i	i	i	105.2	i
CC(C)CN(/C=N/c1sc2c(c1C#N)CCCCC2)CC(C)C	i	i	i	74	i
O=S(=O)(c1ccc(F)c(F)c1)N1CCN(CCc2ccccc2)CC1	i	i	9.6	nt	i
N#CC(C(=O)Nc1ccc(Cl)c(Cl)c1)=C1Nc2ccccc2N1	i	i	i	73	i
O=C(COC(=O)CNC(=O)c1ccccc1Cl)NC1CC1	i	i	nt	nt	i
Fc1ccccc1Nc1nc2c(s1)CCc1ccccc1-2	nt	nt	nt	71	nt
